Assay results published in ChEMBL document CHEMBL3259682, “Synthesis, β-haematin inhibition, and in vitro antimalarial testing of isocryptolepine analogues: SAR study of indolo[3,2-c]quinolines with various substituents at C2, C6, and N11” (Bioorg Med Chem, 2014).

Tests used:
[1] = test system: L6; experiment: Cytotoxicity against rat L6 cells after 70 hrs by Alamar Blue assay; format: functional, cell-based; conditions: L6, 70 h
Procedure, shortened: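 Rat skeletal myoblast L6 cells, 4000 per well, in RPMI 1640 with 1% L-glutamine and 10% fetal bovine serum. Eleven 3-fold serial drug dilutions were tested. Alamar Blue was added for a final 2 h. Fluorescence was read at excitation 536 nm and emission 588 nm. IC₅₀ is the mean of two independent assays.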

[2] = test system: Plasmodium falciparum; experiment: Antimalarial activity against erythrocytic stage of chloroquine/pyrimethamine-resistant Plasmodium falciparum K1 after 48 hrs by [3H]-hypoxanthine incorporation assay; format: functional, organism-based
Procedure, shortened: (§1)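 Chloroquine/pyrimethamine-resistant K1 and drug-susceptible NF54 P. falciparum were grown in hypoxanthine-free RPMI 1640 with HEPES, NaHCO₃, neomycin and Albumax, in human A⁺ erythrocytes at 2.5% haematocrit and 0.3% parasitaemia. DMSO stocks were 10 mg/mL, tested in eleven 3-fold dilutions under 4% CO₂/3% O₂/93% N₂. ³H-hypoxanthine was added at 48 h, then 24 h more before filter harvest. IC₅₀ is the mean of two assays; RI = K1/NF54 IC₅₀.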

[3] = Binding affinity to haematin assessed as inhibition of beta-haematin formation after 5 to 6 hrs by pyridine-ferrichrome-based method
Procedure, shortened: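 Detergent (NP-40) mediated β-haematin formation assay, run manually. Compounds came from 20, 2 and 0.4 mM DMSO stocks, tested at 0–1000 µM final. Haematin was 100 µM final in 0.5 M acetate buffer, pH 4.8. Incubation was 5–6 h at 37 °C. Read-out used the pyridine-ferrichrome method with UV–vis absorbance. IC₅₀ came from sigmoidal dose–response fits.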

[4] = Selectivity index, ratio of IC50 for rat L6 cells to IC50 for erythrocytic stage of chloroquine-sensitive Plasmodium falciparum NF54; format: toxicity, cell-based; conditions: read-out: Ratio IC50
Procedure, shortened: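 Selectivity index is the L6 cytotoxicity IC₅₀ divided by the NF54 antiplasmodial IC₅₀. Each IC₅₀ is the mean of two independent assays.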

[5] = Resistance index, ratio of IC50 for chloroquine/pyrimethamine-resistant Plasmodium falciparum K1 to IC50 for erythrocytic stage of chloroquine-sensitive Plasmodium falciparum NF54; format: functional; procedure, shortened: as §1
[6] = test system: Plasmodium berghei; experiment: Antimalarial activity against Plasmodium berghei infected in Swiss mouse assessed as survival at 50 mg/kg, ip qd administered for 4 days measured on day 4 post last dose; format: functional; conditions: route intraperitoneal
[7] = Selectivity index, ratio of IC50 for rat L6 cells to IC50 for chloroquine/pyrimethamine-resistant Plasmodium falciparum K1; format: toxicity, cell-based; conditions: read-out: Ratio IC50
[8] = test system: Plasmodium berghei; experiment: Antimalarial activity against Plasmodium berghei infected in Swiss mouse assessed as reduction in parasitemia at 50 mg/kg, ip qd administered for 4 days measured on day 4 post last dose by FACS analysis relative to control; format: functional; set-up: scale not given: the % may be the effect or the level left; conditions: route intraperitoneal
Procedure, shortened: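 Plasmodium berghei-infected mice, standard '4 Day Test'. Parasitaemia measured by FACS. Activity is the difference between mean percent parasitaemia of control (n = 5 mice) and treated groups, expressed as a percentage of control.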

[9] = test system: Plasmodium falciparum; experiment: Antimalarial activity against erythrocytic stage of chloroquine-sensitive Plasmodium falciparum NF54 after 48 hrs by [3H]-hypoxanthine incorporation assay; format: functional, organism-based
Procedure, shortened: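 ³H-hypoxanthine incorporation against P. falciparum NF54. DMSO stocks at 10 mg/mL were added to cultures in hypoxanthine-free RPMI 1640 with HEPES, NaHCO₃, neomycin and Albumax, using human A⁺ red cells at 2.5% haematocrit and 0.3% parasitaemia. Eleven 3-fold serial dilutions were tested. Incubation was under 4% CO₂/3% O₂/93% N₂. ³H-hypoxanthine was added after 48 h, followed by a further 24 h. Cells were harvested onto glass-fibre filters. IC₅₀ is the mean of two independent assays.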

| SMILES | IC50 [1] [nM] | IC50 [2] [nM] | IC50 [3] [nM] | selectivity ratio [4] | Ratio IC50 [5] | Survival [6] [days] | selectivity ratio [7] | Activity [8] [%] | IC50 [9] [nM] |
| --- | --- | --- | --- | --- | --- | --- | --- | --- | --- |
| CC(C)(CNC(=O)Nc1ccccc1)CNc1nc2ccc(Cl)cc2c2[nH]c3ccccc3c12 | 4000 | 16.9 | 11700 | 378 | 1.6 | 4 | 236 | 38 | 10.6 |
| O=C(NCCCNc1nc2ccccc2c2[nH]c3ccccc3c12)c1cccs1 | 3500 | 84.9 | 24100 | 48.3 | 1.2 |  | 41.2 |  | 72.4 |
| O=C(NCCCNc1nc2ccc(Cl)cc2c2[nH]c3ccccc3c12)Nc1ccccc1 | 2570 | 50 | 14400 | 95.1 | 1.9 |  | 51.4 |  | 27 |
| S=C(NCCCNc1nc2ccccc2c2[nH]c3ccccc3c12)Nc1ccccc1 | 249 | 49.3 | 18500 | 10.6 | 2.1 |  | 5.1 |  | 23.5 |
| NCCCCCNc1nc2ccccc2c2[nH]c3ccccc3c12 | 816 | 25.1 | 81000 | 64.8 | 2 |  | 32.5 |  | 12.6 |
| O=C(NCCCCCCNc1nc2ccccc2c2[nH]c3ccccc3c12)Nc1ccccc1 | 862 | 24.4 | 16200 | 39 | 1.1 |  | 35.3 |  | 22.1 |
| NCCCNc1nc2ccc(Cl)cc2c2[nH]c3ccccc3c12 | 1120 | 67.7 | 12400 | 181 | 10.9 |  | 16.6 |  | 6.2 |
